This is one part of a sample in which hits are shown more often than they occur.
UPR XBP1 act: adaptive UPR (XBP1) activation; CHO-XBP1 luciferase reporter, IRE1-XBP1 UPR activation, luminescence; percent of tunicamycin response, DMSO as zero; activation, % at 20 µM; hit rate 0.33% among 330,000; AID 463104;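 active means versus positive control, 20 µM dose yields 30% or more activation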;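 further: 100% = tunicamycin at 10 µg/mL and 0% = DMSO only wells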
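Material: CHO cell line with stable XBP1 luciferase reporter; buffer or medium: F12 medium containing 10% fetal bovine serum; compound: single point, 20 µM final compound, 1% DMSO; incubation: 6 h treatment, 37 °C; measured by: glow luminescence from Steady-Glo reagent; evaluation: activation, % of tunicamycin; control set: tunicamycin high, DMSO low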
L major viab: reduces viability of Leishmania major promastigotes. resazurin fluorescence viability. inhibition, % at 10 µM. hit rate 9% among 200,000; in the data active means inhibition above about 50%;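 further: promastigotes grown with compound for 44 hours at 28 °C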
CHOP UPR activ: apoptotic UPR (CHOP) activation; AID 449763; hit rate 0.34% among 330,000; CHO-CHOP luciferase reporter, luminescence; percent of tunicamycin response over DMSO baseline; activation, % at 10 µM;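 active means at 10 µM dose, activation of 40% or more, normalized to positive control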;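 further: 100% = tunicamycin at 10 µg/mL and 0% = DMSO alone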
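assay system = CHO CHOP reporter cells | amount = 500 CHO-CHOP cells per well | buffer or medium = F12 with 10% FBS | incubation = 16-18 h cell attachment, then 6 h compound exposure, 37 °C | detection = luminescence read with Steady-Glo | read-out = percent activation relative to tunicamycin control | controls = tunicamycin high control, DMSO low control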
T cruzi repl: T. cruzi replication inhibition. inhibition, % (test concentration not listed). hit rate 1.4% among 300,000. T. cruzi beta-gal in NIH3T3, luminescence, 90 h;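 active means mean inhibition across valid replicates above about 55%, limit read from the data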;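 further: signal also drops with host cell toxicity which is not excluded here; 0% = plate median of DMSO wells and 100% = zero luminescence signal; higher percent means less beta-gal luminescence so fewer parasites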
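Incubation – ≥90 h infection period, 3 h prior cell attachment · System – NIH/3T3 fibroblasts plus reporter T. cruzi · Doses – compound pinned at 50 nL/well, DMSO · Read-out basis – percent inhibition of parasite-derived β-gal signal · Signal – luminescent β-galactosidase signal after 60 min lysis · Also added – 5000 T. cruzi trypomastigotes/well · Medium – Low-serum DMEM with 2% FBS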
CHOP inh: blocks CHOP induction under ER stress; CHO-K1 CHOP-promoter luciferase, tunicamycin-induced, 15-18 h; inhibition, % at 10 µM; hit rate 3.8% among 220,000;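 active means compounds that reduced the stress-induced luciferase reporter signal by more than about 70% of percent inhibition, limit read from the data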;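 further: 0% = tunicamycin plus vehicle and 100% = wells without tunicamycin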
Dynein transport: blocks dynein driven cargo transport along microtubules. hit rate 0.47% among 220,000. AID 1381. z-score, hits read low. 3617.4 mouse cells, GR-EGFP nuclear translocation imaging; test concentration mostly 20 µM; stimulated with dexamethasone, 1 µM; stronger effect = lower value;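 active means plate z-score of nuclear minus cytoplasmic receptor signal below a set negative limit, without overly bright fluorescence or cell loss, cut at about -3.5 in these data, passing the limit was not always enough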;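 further: z-score of nuclear minus cytoplasmic ring GR-EGFP intensity difference per well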
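Also added: dexamethasone, 1.0 µM final. Medium: tet-free, stripped-serum medium. Detection: fixed, Hoechst-stained cells imaged at 10x for EGFP. Read-out: nuclear-to-cytoplasmic GR-EGFP distribution per well. Times: induction 48 h, compound 1 h, agonist 30 min.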
An asterisk follows results filed as active.

Results for O=c1[nH]cnc2c1ncn2[C@@H]1O[C@H](COS(=O)(=O)O)[C@@H](O)[C@H]1O ?
UPR XBP1 act: 0; CHOP UPR activ: -1

What do the screens show for `COc1ccc(CC(=O)Nc2nc(-c3ccncc3)cs2)cc1`?
UPR XBP1 act: -1; L major viab: 29; CHOP UPR activ: 1; T cruzi repl: 67*; CHOP inh: 1; Dynein transport: -0.38

How did Cc1nn(C)c(C(=O)NC(=S)Nc2ccccc2O)c1Cl do in these assays?
UPR XBP1 act: -4; CHOP UPR activ: 5; T cruzi repl: -4

How did O=C(Cn1c(=O)n(Cc2ccco2)c(=O)c2c3c(sc21)CCCCC3)c1ccccc1 do in these assays?
UPR XBP1 act: 0; L major viab: 13; CHOP UPR activ: 5; T cruzi repl: -2; CHOP inh: 3; Dynein transport: -1.6

Results for CN(CCc1ccccn1)C1CCCN(S(=O)(=O)c2ccc(F)c(Cl)c2)C1 (configuration not stated) ?
UPR XBP1 act: -5; CHOP UPR activ: 1; T cruzi repl: 72*

What do the screens show for `Cc1nc2ccccc2cc1OCc1ccc(Cl)cc1`?
UPR XBP1 act: 6; L major viab: -3; CHOP UPR activ: 8; T cruzi repl: 16; CHOP inh: 83*

What do the screens show for `CC(=O)N1CCC(C(=O)OCc2ccccc2F)(c2ccccc2)CC1`?
UPR XBP1 act: 2; CHOP UPR activ: -2; T cruzi repl: 0

What do the screens show for `C=CCc1ccc(OCCN2CCc3ccccc3C2)c(OC)c1`?
UPR XBP1 act: -2; L major viab: 83*; CHOP UPR activ: 0; T cruzi repl: -14; CHOP inh: 30; Dynein transport: -0.076

Results for Cc1cccc(CCN=c2c([N+](=O)[O-])nn(-c3ccccc3)n2O)c1 ?
UPR XBP1 act: -4; L major viab: 62*; CHOP UPR activ: 1; T cruzi repl: 43; CHOP inh: 22; Dynein transport: 2.1

Results for CCOc1ccc(NC(=S)N2CCCN(Cc3cccc(Cl)c3)C2)cc1 ?
UPR XBP1 act: 4; L major viab: 82*; CHOP UPR activ: 1; T cruzi repl: 36; CHOP inh: 1; Dynein transport: -0.3

What do the screens show for `COc1cc2c(cc1NC(=O)Nc1ccc(F)cc1)oc1ccccc12`?
UPR XBP1 act: 3; L major viab: -11; CHOP UPR activ: 5; T cruzi repl: 60*; CHOP inh: 26; Dynein transport: -0.025

Results for O=C(Nc1nc2ccccc2s1)c1ccc(N2CCCCC2)c([N+](=O)[O-])c1 ?
UPR XBP1 act: 3; L major viab: 37; CHOP UPR activ: 3; T cruzi repl: inconclusive; CHOP inh: 79*; Dynein transport: -0.61

Results for Cc1ccc(-c2nnn(CC(=O)Nc3cccc4c3CCCC4)n2)o1 ?
UPR XBP1 act: 1; L major viab: 15; CHOP UPR activ: 0; T cruzi repl: -4; CHOP inh: 81*; Dynein transport: -0.15

Results for O=c1c2sccc2nc(SCc2ccc([N+](=O)[O-])cc2)n1Cc1ccccn1 ?
UPR XBP1 act: -3; L major viab: 63*; CHOP UPR activ: 3; T cruzi repl: 15; CHOP inh: 16; Dynein transport: 0.42

How did CCOC(=O)c1oc2ccc(S(=O)(=O)n3nc(-c4ccc(Cl)cc4)cc3N)cc2c1C do in these assays?
UPR XBP1 act: 1; L major viab: 98*; CHOP UPR activ: -1; T cruzi repl: 33; CHOP inh: 34; Dynein transport: -0.53

Results for CC(C)OC(=O)c1c(NC(=O)Cn2cnc([N+](=O)[O-])n2)sc2c1CCCC2 ?
UPR XBP1 act: -2; L major viab: 85*; CHOP UPR activ: 1; T cruzi repl: 105*; CHOP inh: 93*; Dynein transport: -0.27

Results for Cc1cc(Cl)ccc1NC(=O)CCC(=O)N/N=C/c1cc([N+](=O)[O-])ccc1O ?
UPR XBP1 act: -2; L major viab: 92*; CHOP UPR activ: -1; T cruzi repl: -17; CHOP inh: 36; Dynein transport: 1.2

How did CC(=O)c1ccc(OCCCC(=O)Nc2ccc(C)c(S(=O)(=O)N3CCCCC3)c2)cc1 do in these assays?
UPR XBP1 act: -2; CHOP UPR activ: 0

What do the screens show for `O=C1CSC(c2ccc([N+](=O)[O-])cc2)N1Cc1ccccc1` (configuration not stated)?
UPR XBP1 act: -1; CHOP UPR activ: 0; T cruzi repl: 2

Results for CCCN(CCC)S(=O)(=O)c1ccc(N2CCCC2=O)c([N+](=O)[O-])c1 ?
UPR XBP1 act: 2; L major viab: -5; CHOP UPR activ: 2; T cruzi repl: 6; CHOP inh: 10; Dynein transport: -0.39

What do the screens show for `COc1cccc(CC(=O)OCC(=O)NNC(=O)c2ccc(Br)cc2)c1`?
UPR XBP1 act: 1; CHOP UPR activ: 1

Results for COCCn1c(SCC(=O)Nc2cc(C)on2)nnc1-c1ccccc1 ?
UPR XBP1 act: -7; CHOP UPR activ: 1; T cruzi repl: -11

How did O=C(COc1ccc2ccccc2c1)Nc1ccc2c3c(cccc13)CC2 do in these assays?
UPR XBP1 act: 0; L major viab: 43; CHOP UPR activ: -1; T cruzi repl: -47; CHOP inh: 92*; Dynein transport: -0.51

What do the screens show for `Cn1c(=O)c2c(nc(NCCCN3CCOCC3)n2Cc2cccc(Cl)c2)n(C)c1=O`?
UPR XBP1 act: 2; L major viab: 98*; CHOP UPR activ: -1; T cruzi repl: -4; Dynein transport: -0.56

What do the screens show for `CCOc1ccc(OCCNC(=O)C(NC(=O)c2c(F)cccc2F)C(C)C)cc1` (configuration not stated)?
UPR XBP1 act: 0; CHOP UPR activ: 0

How did CCOC(=O)c1sc(NC(=O)CN2C(=O)NC3(CC(C)CC(C)(C)C3)C2=O)c(C(=O)OCC)c1C (configuration not stated) do in these assays?
UPR XBP1 act: -2; L major viab: 18; CHOP UPR activ: 2; T cruzi repl: 51; CHOP inh: 3; Dynein transport: -0.096

What do the screens show for `O=C(COC(=O)CC1c2ccccc2CCN1S(=O)(=O)c1ccc(F)cc1)Nc1ccccc1` (configuration not stated)?
UPR XBP1 act: 1; L major viab: 4; CHOP UPR activ: -1; T cruzi repl: -15; CHOP inh: 29; Dynein transport: -0.62

What do the screens show for `c1ccc2sc(Nc3nc4cc5c(cc4s3)OCO5)nc2c1`?
UPR XBP1 act: 4; L major viab: 90*; CHOP UPR activ: 5; T cruzi repl: 30; CHOP inh: -42; Dynein transport: 0.42
